The values that follow come from ChEMBL document CHEMBL4017487, “Design and Synthesis of γ- and δ-Lactam M1 Positive Allosteric Modulators (PAMs): Convulsion and Cholinergic Toxicity of an M1-Selective PAM with Weak Agonist Activity” (J Med Chem, 2017).

Where a chain is given by its changes, count along the chain named.

Series [1] is described as follows: Ratio of unbound AUC in iv or po dosed mouse brain to plasma. It counts as ADME, organism-based.
Series [2] can be described thus: Half life in rat at 2 mg/kg, po administered as single dose. In kind it is ADME, organism-based. Conditions: in vivo; call rule not given here. An outline of the steps: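 Rat, single oral dose of 2 mg/kg given as a suspension in 0.5% methylcellulose. Half-life taken after the oral dose.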
A short description of series [3]: Ratio of unbound AUC in dog brain to plasma at 0.5 mg/kg, po or 0.1 mg/kg, iv administered as single bolus dose. In kind it is ADME, organism-based, Canis lupus familiaris.
Series [4] in a line: Oral bioavailability in dog at 0.5 mg/kg administered as single dose. The following applies: in vivo. It counts as ADME, organism-based, Canis lupus familiaris.
Series [5] concerns the target T1, Muscarinic acetylcholine receptor M2 (Homo sapiens, UniProt P08172).
T1 sequence (P08172 whole entry): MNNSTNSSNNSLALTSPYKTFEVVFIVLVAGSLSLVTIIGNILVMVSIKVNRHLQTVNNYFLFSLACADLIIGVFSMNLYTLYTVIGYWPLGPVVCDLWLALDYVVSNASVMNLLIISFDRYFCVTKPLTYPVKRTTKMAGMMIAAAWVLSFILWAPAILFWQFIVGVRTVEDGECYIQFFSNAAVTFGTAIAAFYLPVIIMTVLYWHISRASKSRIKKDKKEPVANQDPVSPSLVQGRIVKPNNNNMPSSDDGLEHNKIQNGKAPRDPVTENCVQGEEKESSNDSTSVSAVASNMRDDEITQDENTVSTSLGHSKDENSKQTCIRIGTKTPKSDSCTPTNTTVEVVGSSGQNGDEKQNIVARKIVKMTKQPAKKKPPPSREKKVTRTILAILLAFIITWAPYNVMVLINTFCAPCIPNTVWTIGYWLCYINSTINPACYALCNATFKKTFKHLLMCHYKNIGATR
Briefly: Positive allosteric modulation of human muscarinic acetylcholine receptor M2 expressed in CHO cells assessed as increase in acetylcholine-induced cAMP accumulation up to 10 uM after 2 hrs by cAMP-Glo assay. In kind it is cell-based. An outline of the steps:
(§1)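 Recombinant functional human M2–M5 assays, each run in agonist and PAM modes at concentrations up to 10 μM.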

Series [6] concerns the target Muscarinic acetylcholine receptor M3 (Homo sapiens, UniProt P20309). Briefly: Agonist activity at human muscarinic acetylcholine receptor M3 expressed in CHO cells assessed as increase in calcium mobilization incubated for 10 mins by Fluo-8-AM dye based FLIPR assay. In kind it is cell-based. The procedure, abridged:
as §1
(Calcium assays in cells follow changes in intracellular calcium, usually with a dye or a luminescent sensor.)

The target in series [7] is T2, Muscarinic acetylcholine receptor M1 (Rattus norvegicus, UniProt P08482).
T2 sequence (P08482 whole entry): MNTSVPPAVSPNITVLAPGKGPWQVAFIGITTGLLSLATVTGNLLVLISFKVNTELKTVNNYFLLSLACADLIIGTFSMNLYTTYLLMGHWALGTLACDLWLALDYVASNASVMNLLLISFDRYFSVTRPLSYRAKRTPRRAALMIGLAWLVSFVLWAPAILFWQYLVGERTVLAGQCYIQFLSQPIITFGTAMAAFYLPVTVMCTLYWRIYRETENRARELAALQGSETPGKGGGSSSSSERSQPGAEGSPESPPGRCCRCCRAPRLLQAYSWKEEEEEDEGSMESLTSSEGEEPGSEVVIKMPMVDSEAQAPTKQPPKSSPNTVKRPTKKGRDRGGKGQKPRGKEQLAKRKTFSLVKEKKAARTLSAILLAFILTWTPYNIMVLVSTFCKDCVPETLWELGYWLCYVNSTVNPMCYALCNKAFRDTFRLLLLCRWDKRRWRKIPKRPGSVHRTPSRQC
Briefly: Agonist activity at muscarinic acetylcholine receptor M1 in Sprague-Dawley rat brain hippocampal slices assessed as increase in firing rate at CA1 pyramidal neurons after 10 mins by electrophysiology method. An outline of the steps: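 Rat hippocampal slices; spontaneous action potentials recorded from CA1 pyramidal neurons, read as spike rate. Agonist mode has no carbachol; PAM mode uses an EC20 level of carbachol. Top concentration tested was 3 μM.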

The subject of series [8] is Canis familiaris. Briefly: Cholinergic toxicity in dog assessed as salivation at 15 mg/kg, po administered as single dose using spray dried dispersion formulation after 1 hr. It counts as organism-based, Canis lupus familiaris. The following applies: in vivo. An outline of the steps: (§2)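 Dog single oral dose escalation: 1/sex at 5 mg/kg for each formulation; 1 female at 15 mg/kg. Spray-dried dispersion: 23% drug loading with 0.5% methylcellulose and 100 mM citrate buffer. Clinical signs timed in approximate hours postdose; unbound plasma Cmax.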

The target of series [9] is T3, Muscarinic acetylcholine receptor M1 (Homo sapiens, UniProt P11229).
T3 sequence (P11229 whole entry): T2 sequence (P08482 whole entry) with V5A, S254T, S309P, K320R, G337A, V413I
Kind of series: Agonist activity at human muscarinic acetylcholine receptor M1 expressed in CHO cells assessed as increase in calcium mobilization at 30 uM incubated for 10 mins by Fluo-8-AM dye based FLIPR assay relative to acetylcholine. It counts as cell-based.

Series [10] deals with T3, Muscarinic acetylcholine receptor M1. Briefly: Positive allosteric modulation of human muscarinic acetylcholine receptor M1 expressed in CHO cells assessed as increase in acetylcholine-induced beta-arrestin recruitment by measuring functional co-operativity with acetylcholine. It counts as ADME, cell-based.
Series [11] shares this target. Kind of series: Ratio of positive allosteric modulation of human muscarinic acetylcholine receptor M1 expressed in CHO cells assessed as increase in acetylcholine-induced beta-arrestin recruitment by measuring functional co-operativity with acetylcholine to Kb for human muscarinic acetylcholine receptor M1 expressed in CHO cells assessed as increase in beta-arrestin recruitment. In kind it is ADME, cell-based. In general terms: Activated receptors often draw arrestin, which recruitment assays turn into a signal.

The subject of another series is Brain. Briefly: Unbound brain concentration in scopolamine-induced memory impairment Wistar rat model at 1 mg/kg, sc measured after 1.25 hrs by LC-MS/MS analysis. In kind it is ADME, organism-based. Conditions: in vivo.
Series [12] relates to Canis familiaris. Kind of series: Unbound Cmax in dog plasma at 5 mg/kg, po administered as single dose using spray dried dispersion formulation. In kind it is ADME, organism-based, Canis lupus familiaris. Conditions: in vivo.
For series [13], the system named is Canis familiaris. Kind of series: Unbound AUC (0 to 24 hrs) in dog plasma at 5 mg/kg, po administered as single dose using hydroxypropyl cellulose/docusate sodium formulation. It counts as ADME, organism-based, Canis lupus familiaris. Conditions: in vivo. An outline of the steps: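 Dogs given a single oral 5 mg/kg dose as a nanosuspension (hydroxypropyl cellulose SL, 0.05% docusate sodium in purified water), 1/sex. Unbound plasma Cmax and AUC determined, with clinical signs monitored at approximate hours postdose.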

For series [14], the system named is Canis familiaris. Briefly: Cholinergic toxicity in dog assessed as circling behaviour at 5 mg/kg, po administered as single dose using spray dried dispersion formulation after 4.3 hrs. It counts as organism-based, Canis lupus familiaris. Conditions: in vivo. The procedure, abridged:
as §2

Muscarinic acetylcholine receptor M3, sequence (P20309 whole entry): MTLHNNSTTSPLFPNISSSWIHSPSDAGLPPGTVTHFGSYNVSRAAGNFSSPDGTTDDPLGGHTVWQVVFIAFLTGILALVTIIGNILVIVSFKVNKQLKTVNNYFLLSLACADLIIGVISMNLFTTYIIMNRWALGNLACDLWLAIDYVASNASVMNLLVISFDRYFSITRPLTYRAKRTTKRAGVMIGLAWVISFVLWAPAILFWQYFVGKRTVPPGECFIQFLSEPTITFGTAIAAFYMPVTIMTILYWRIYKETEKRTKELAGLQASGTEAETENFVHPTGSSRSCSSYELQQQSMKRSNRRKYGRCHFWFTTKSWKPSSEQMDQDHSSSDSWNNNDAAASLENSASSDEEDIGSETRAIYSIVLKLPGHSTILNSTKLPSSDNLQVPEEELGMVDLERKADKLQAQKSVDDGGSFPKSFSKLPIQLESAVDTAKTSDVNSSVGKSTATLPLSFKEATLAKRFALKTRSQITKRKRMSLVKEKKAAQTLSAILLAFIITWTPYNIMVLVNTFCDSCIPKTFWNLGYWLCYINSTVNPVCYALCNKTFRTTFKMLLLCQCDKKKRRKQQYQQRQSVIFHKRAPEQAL

For the compound `Cc1cc2c(cc1Cc1ccc(-c3cocn3)cc1)C(=O)N([C@H]1CCOC[C@@H]1O)C2`, the Kp uu in series [1] and in [3] was 0.3 each time. This compound showed a half-life in series [2] of 402 min. Moreover, in series [4], the bioavailability is 65%. Further, the Activity result in series [5] was “Not Active”; in series [7], “Not Active”; in the series on Canis familiaris [8], “Toxic”; in series [9], 23%; in the series with Canis familiaris [14], “Toxic”. For the same compound, the EC50 in series [6] is greater than 10 µM. The “log(activity)” value in series [10] came out at 2.9. Moreover, the Ratio in series [11] is 100. Besides, the “Drug uptake(free)” value in the series with Brain is listed as 13 nM. This compound also registered a fCmax with Canis familiaris [12] of 446 nM. The fAUC in the series with Canis familiaris [13] came to 3.37 µM·h.

One may read the half-life as the time in which the quantity being followed falls by half. A lower half-life goes with rapid decline. Usually bioavailability stands for the share of a dose that reaches the circulation, judged against a reference dose that is usually intravenous. A high value points to good availability. Usually EC50 stands for the concentration that produces a half-maximal response.
